N-glyco inh = increase of ERlucT glycosylation luciferase signal, primary screen, N-linked glycosylation inhibitor project, D54 ERlucT cells, luminescence, set 2. D54 ERlucT glycosylation luciferase reporter, 24 h; percent of 100 nM tunicamycin response. reporter increase, % at 12.5 µM. actives 0.23% (n = 360,000). AID 588692, 2011;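 active = mean luciferase reporter signal, scaled so untreated is 0 and the glycosylation-blocking control 100, at or above a set limit in every replicate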;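 note: luciferase carries N-glycosylation sites so blocking glycosylation raises the light; 0% = median of neutral control wells and 100% = median of 100 nM tunicamycin wells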
ALR H2O2 inh = inhibitors of human ALR sulfhydryl oxidase, primary screen, biochemical, H2O2 detection, HRP-luminol luminescence, single point; FAD-linked sulfhydryl oxidase ALR (Homo sapiens), P55789; purified ALR, DTT oxidation; inhibition, % (no concentration beside the values); actives 3.8% (n = 290,000); AID 485317, 2010;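 active = mean replicate inhibition above about 79%, with every replicate also reaching it, limit read from the data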
Target sequence (P55789 whole entry, looked up): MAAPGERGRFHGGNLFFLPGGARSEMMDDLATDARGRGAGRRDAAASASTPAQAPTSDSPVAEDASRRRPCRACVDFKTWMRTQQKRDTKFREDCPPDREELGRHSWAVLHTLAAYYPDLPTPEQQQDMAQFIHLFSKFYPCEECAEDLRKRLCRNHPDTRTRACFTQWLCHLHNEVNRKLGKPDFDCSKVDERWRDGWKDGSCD
T cell modulator = modulators of CD8 T cell-vesicle binding, primary screen, mouse 2C CD8+ T cells, flow cytometry. 2C CD8+ T cell-vesicle binding; stronger effect = lower value. response (vesicle binding), % at 7 µM. actives 0.068% (n = 330,000). AID 2052, 2009;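 active = response, share of CD8 T cells binding vesicles, and their 90th percentile fluorescence all below set limits, cut at about 80% in these data, passing the limit was not always enough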;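 note: values below 100% mean blocked vesicle binding to the CD8+ T cells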
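Material: 2C TCR transgenic mouse naive CD8+ T cells, MACS-purified. Also added: QL9-charged Drosophila Ld/ICAM-1/B7-1 vesicles. Timing: binding 1.5 h at 37 °C. Measured by: high-throughput flow cytometry with anti-B7-1 and anti-CD8 staining. Read-out: percent CD8+ FL2 mean versus row control. Controls: Unloaded micro-vesicles (low), QL9 vesicles with 0.7% DMSO (high).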
The depositor's hits bear a star; i = inactive; . = not tested or not shown. Many of the other results were omitted from the sample, so hits are more common in it than they were.

SMILES	N-glyco inh	ALR H2O2 inh	T cell modulator
Cc1ccc(-n2ncc3c2CCCC3NC(=O)CCCN2CCCC2=O)cc1C (configuration not stated)	.	3	249
O=c1[nH][nH]cc1C=NCc1cccc(C(F)(F)F)c1	-2	-20	247
Cc1ccc(CNC(=O)C2CC3Cn4c(nc5ccccc54)C3N2C)o1 (configuration not stated)	3	-2	659
O=c1cnnc(SCc2ccc([N+](=O)[O-])cc2)[nH]1	1	100*	312
COc1cc(/C=C/C(=O)O)cc(S(=O)(=O)Nc2ccc3c(c2)OCO3)c1OC	1	-78	242
NC1=NC(=O)NC1(c1ccccc1)c1ccccc1	2	.	.
C=CCn1c(SCC(=O)Nc2c(C)n(C)n(-c3ccccc3)c2=O)nnc1-c1ccncc1	6	.	.
O=C(CCN1CCCCC1)NNC(=S)NC(=O)c1ccc(Br)cc1	0	99*	370
CSCc1ccc(C(=O)NC2CC(C)(C)Cc3c2cnn3-c2ccc(F)cc2)o1 (configuration not stated)	-5	94*	293
FC(F)C(F)(F)Oc1cccc(Nc2nccn3c(-c4cccc5ccccc45)cnc23)c1	-1	.	.
O=S(=O)(c1ccc2c(c1)CCN2)N1CCCC1	2	98*	405
CCN(C(=O)COC(=O)c1cccs1)c1c(N)n(Cc2ccccc2)c(=O)[nH]c1=O	0	4	383
Cc1cc(C(=O)NN)n[nH]1	2	32	i
N#Cc1c(-c2ccccc2)[nH]c(=S)[nH]c1=O	0	57	126
CC1CCCC2(C1)NC(=S)N(c1ccccc1)N2 (configuration not stated)	2	43	537
CCOC(=O)c1oc2nc(CC(C)C)c3c(c2c1N)CCCC3	-4	-4	244
Cc1ccc(S(=O)(=O)N(C)CC(=O)N2CCCC2)cc1	-1	-5	463
COc1ccc(CNC(=O)CS(=O)Cc2nc(-c3ccccc3C)oc2C)cc1 (configuration not stated)	1	99*	554
COC(=O)Nc1c(-c2ccccc2)nc2ccc(Cl)cn12	2	4	205
S=C(NCC1CCCO1)N1CCc2ccccc2C1 (configuration not stated)	-2	-4	474
CCCC(=O)Nc1ccc(Cl)c(NC(=O)c2cccnc2)c1	-3	-3	0.0*
Cc1ccc(C(=O)C2=C(O)C(=O)N(Cc3cccnc3)C2c2ccc(Br)cc2)o1 (configuration not stated)	1	5	579
Cc1ccc(-n2c(N)c(C(=O)N3CCN(C)CC3)sc2=S)cc1	-1	3	448
CCOC(=O)c1cnc2c(C)cc(C)cc2c1NCCCN1CCOCC1	29*	14	285
Cc1ccccc1-c1nc(CS(=O)CC(=O)NCCN2CCOCC2)c(C)o1 (configuration not stated)	0	99*	514
SMILES	N-glyco inh	ALR H2O2 inh	T cell modulator
Cc1ccccc1N1C(=O)c2ccccc2C1O (configuration not stated)	-4	12	192
COc1ccc(CNC(=O)CCS(=O)(=O)c2ccc(Br)cc2)cc1	2	-8	992
O=C(CCCCC(=O)Nc1ccc(F)cc1)Nc1ccc(F)cc1	2	8	227
C=CCNC(=O)c1nc2ccccc2s1	0	.	334
COCOCCn1cc(CN2CCS(=O)(=O)N(Cc3ccc(-c4ccc(OC)c(OC)c4)cc3)C(C)C2=O)nn1 (configuration not stated)	0	.	.
O=C(CSc1ncc(-c2ccccc2)[nH]1)Nc1ccccc1	0	99*	404
C=CCOC(=O)C1=C[C@H](c2ccc3c(c2)OCO3)C[C@H](OCCCCO)O1	-1	5	609
O=C(Nc1nc2ccccc2s1)c1ccc(N2CCCCC2)c([N+](=O)[O-])c1	-12	.	192
COc1cccc(CN(C)C(=O)c2cc(S(=O)(=O)NC3CCCCC3)ccc2C)c1	-2	-9	362
CCOC(=O)C1=C(C)NC2=C(C(=O)CC(C)(C)C2)C1c1ccc(O)c(OCC)c1 (configuration not stated)	0	0	371
O=C(O)c1cccc(S(=O)(=O)Nc2ccc(O)c(Sc3nc4ccccc4s3)c2)c1	2	99*	162
CCN(CC)CCCNC(=O)c1cc2c(-c3ccc(Cl)cc3)nn(C)c2s1	3	94*	474
CCCN1CCC(=O)N([C@H](CSc2ccc(OC)cc2)CC(C)C)CC1	-1	99*	147
Cc1ccc(C(=O)NCC(=O)Nc2ccncc2)s1	-1	1	i
C/C(Cl)=C/Cn1c(NCCN(C)C)nc2c1c(=O)n(C)c(=O)n2C	0	3	i
CCC(C)C(=O)OC1CCC=C2C=CC(C)C(CCC3CC(O)CC(=O)O3)C21 (configuration not stated)	41*	.	.

Screens from PubChem.
